Data set [1] concerns Mus musculus. The experiment in a line: In vivo degradation of ERalpha in C57BL/6 mouse at 50 mg/kg, po measured after 7 hrs by Western blot analysis. In kind it is functional, organism-based. Put shortly: (§1)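 Female C57BL/6J mice aged 9–12 weeks were dosed at 50 mg/kg p.o. in PEG 400/10% HPCD (1:9 v/v). Regimens were a single dose with sacrifice at 5 h, or 3 daily doses with sacrifice 5 h (n = 5) or 7 h (n = 6) after the last dose. Ovaries and uterus were homogenized, 20 μg protein was run by SDS-PAGE, and the blot was probed for ERα and normalized to β-actin.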

Data set [2] is described as follows: AUClast/D in CD-1 mouse at 5 mg/kg, iv measured upto 24 hrs by LC-MS/MS analysis. The note with it: in vivo.
The nature of data set [3]: Oral bioavailability in C57BL/6 mouse at 50 mg/kg measured upto 24 hrs by LC-MS/MS analysis. The data set is classed as ADME, organism-based. The note with it: in vivo. Put shortly: (§2)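 Full PK run by a contract lab. Dosing was 50 mg/kg p.o. in water and 10% SBE-β-CD/PEG-400 (9:1 v/v), and 5 mg/kg i.v. Sampling at 0.25, 0.5, 1, 2, 4, 8 and 24 h (N = 5). Plasma samples were diluted in 50% acetonitrile and quantified by LC-MS/MS against standards serially diluted in 50% acetonitrile. Brain was also sampled after the oral dose.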

In data set [4] the test system is Mus musculus. Briefly: In vivo degradation of ERalpha in C57BL/6 mouse at 50 mg/kg, po administered for 3 days and measured on day 3 by Western blot analysis. In kind it is functional, organism-based. Summed up:
as §1
For orientation: Immunoblotting shows a protein as a band on a membrane.

A short description of data set [5]: Drug concentration in C57BL/6 mouse brain at 100 mg/kg, po measured after 2 hrs by LC/MS-MS analysis. In kind it is ADME, organism-based. The note with it: read-out: Drug uptake. Put shortly:
(§3)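 PK screen in female C57BL/6 mice (N = 3 per time point). Dosed by gavage at 100 mg/kg in HPβD/PEG-400. Plasma and brain were taken from perfused mice at 30 and 120 min. Quantified by LC-MS/MS in MRM mode, with standard curves in each matrix and a common internal standard. Values are mean and s.d.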

The nature of data set [6]: Tmax in C57BL/6 mouse brain at 50 mg/kg, po measured upto 24 hrs by LC-MS/MS analysis. In kind it is ADME, organism-based. The note with it: in vivo. Put shortly:
as §2

The nature of data set [7]: Plasma concentration in C57BL/6 mouse at 100 mg/kg, po measured after 0.5 hrs by LC/MS-MS analysis. In kind it is ADME, organism-based. Summed up: as §3
The nature of data set [8]: MRT (0 to infinity) in CD-1 mouse at 5 mg/kg, iv measured upto 24 hrs by LC-MS/MS analysis. The note with it: in vivo.
The nature of data set [9]: Cmax in CD-1 mouse plasma at 50 mg/kg, po measured upto 24 hrs by LC-MS/MS analysis. The note with it: in vivo.
Data set [10] can be described thus: Antiproliferative activity against human MCF7:WS8 cells assessed as reduction in cell viability incubated for 5 days by Hoechst 33258 dye based assay. In kind it is functional. The settings on record: MCF7:WS8, 120 h. Put shortly: (§4)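 Cells were seeded at 5000 per well; MCF7:WS8 had been estrogen-stripped for 2 days first. Compounds were serially diluted in DMSO, with 0.01% DMSO as vehicle. The medium was removed on day 5 (MCF7:WS8) or day 7 (MCF7:5C), and cells were lysed by freezing at −80 °C overnight. DNA was measured by Hoechst 33258 fluorescence. Maximum efficacy was normalized to vehicle (0%) and no cells (100%); at least three biological replicates.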

The species entered for data set [11] is Homo sapiens. The experiment in a line: Cytotoxicity against human MCF7:WS8 3D spheroid cells assessed as reduction in tumor cell viability at 10 nM incubated for 14 days by celltiter-glo 3D cell viability assay. For orientation: ATP-based viability assays read luminescence as a measure of living cells.
Data set [12] can be described thus: Cmax in C57BL/6 mouse at 5 mg/kg, iv measured upto 24 hrs by LC-MS/MS analysis. In kind it is ADME, organism-based. Further details: dose 5 mg/kg, route intravenous. The note with it: in vivo. Put shortly:
as §2

Data set [13] in a line: Tmax in CD-1 mouse plasma at 50 mg/kg, po measured upto 24 hrs by LC-MS/MS analysis. The settings on record: in vivo.
Data set [14] is described as follows: AUC (0 to infinity) in CD-1 mouse plasma at 50 mg/kg, po measured upto 24 hrs by LC-MS/MS analysis. The settings on record: in vivo.
A short description of data set [15]: AUClast in CD-1 mouse plasma at 50 mg/kg, po measured upto 24 hrs by LC-MS/MS analysis. The settings on record: in vivo.
Data set [16] has as its target T1, Estrogen receptor (Homo sapiens) (UniProt P03372).
T1 sequence (whole entry): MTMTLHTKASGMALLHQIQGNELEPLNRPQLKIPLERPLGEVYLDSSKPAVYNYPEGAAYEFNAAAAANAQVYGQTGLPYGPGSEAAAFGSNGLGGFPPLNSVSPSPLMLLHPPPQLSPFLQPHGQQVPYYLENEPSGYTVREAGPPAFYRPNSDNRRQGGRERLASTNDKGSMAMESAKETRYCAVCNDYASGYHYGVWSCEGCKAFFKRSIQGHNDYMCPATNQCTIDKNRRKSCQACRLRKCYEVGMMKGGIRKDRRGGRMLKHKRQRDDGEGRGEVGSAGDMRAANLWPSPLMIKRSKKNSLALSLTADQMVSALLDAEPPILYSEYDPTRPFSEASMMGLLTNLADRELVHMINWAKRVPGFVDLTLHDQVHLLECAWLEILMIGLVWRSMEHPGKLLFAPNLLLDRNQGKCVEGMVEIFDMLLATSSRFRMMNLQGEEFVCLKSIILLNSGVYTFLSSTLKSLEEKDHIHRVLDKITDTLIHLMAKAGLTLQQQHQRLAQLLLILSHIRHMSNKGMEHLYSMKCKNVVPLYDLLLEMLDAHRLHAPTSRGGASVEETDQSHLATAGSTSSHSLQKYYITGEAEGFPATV
Briefly: Induction of degradation of ERalpha in human MCF7:WS8 cells at 100 nM in presence of MG-132 incubated for 24 hrs by Western blot analysis. In kind it is cell-based.

Data set [17] is described as follows: AUC (0 to infinity) in C57BL/6 mouse brain at 50 mg/kg, po measured upto 24 hrs by LC-MS/MS analysis. The data set is classed as ADME, organism-based. Further details: dose 50 mg/kg, route oral, time infinity. The note with it: in vivo. Summed up: as §2
For data set [18], the species on record is Homo sapiens. Briefly: Cytotoxicity against human MCF7:WS8 3D spheroid cells assessed as reduction in tumor spheroid size at 10 nM incubated for 14 days.
A short description of data set [19]: Plasma concentration in C57BL/6 mouse at 100 mg/kg, po measured after 2 hrs by LC/MS-MS analysis. In kind it is ADME, organism-based. Summed up: as §3
Data set [20] deals with T1, Estrogen receptor (Homo sapiens). The experiment in a line: Induction of degradation of ERalpha in human MCF7:WS8 cells at 10 nM in presence of MG-132 incubated for 24 hrs by Western blot analysis. The data set is classed as cell-based.
The target is the same in data set [21]. The experiment in a line: Inhibition of ERalpha in human MCF7:WS8 cells assessed as increase in degradation of ERalpha incubated for 24 hrs by In-Cell Western assay relative to control. In kind it is cell-based. Put shortly: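 MCF7:WS8 cells were estrogen-stripped for 2 days and plated at 2.5 × 10^4 per well. After 48 h they were treated for 24 h. ERα was detected by in-cell western (H10 antibody), with signal normalized to CellTag 700.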

Data set [22] is described as follows: Antiproliferative activity against human MCF7:5C cells assessed as reduction in cell viability incubated for 7 days by Hoechst 33258 dye based assay relative to control. The settings on record: 168 h. The data set is classed as functional. Put shortly: as §4

The source made the active and inactive calls. The rule behind the calls is not given here.

The term Tmax denotes the time at which the peak concentration occurs. A word on the MRT: it is the average time that molecules of a dose stay in the body. As usually defined, the Cmax is the highest concentration seen after dosing. By IC50 is commonly meant the concentration that gives 50% inhibition. As a reminder, the AUC is concentration integrated over time. As to `Cc1cc(F)cc(C)c1C(=O)c1sc2cc(O)ccc2c1Oc1ccc(OC2CN(CCCF)C2)cc1`, the outcome in [1], in data set [4], in data set [11] and in data set [18] was Active. In addition, in [2], the AUClast/dose was 153 ng·h/mL. Further, the F in [3] is reported as 21.9%. In addition, the concentration at 2 h in [5] was determined as 1.25 µM; in data set [19] it was 2.15 µM. For the same compound, the Tmax in data set [6] and in [13] was 1 h throughout. This compound gave a concentration at 0.5 h in [7] of 2.49 µM. The same compound displayed an MRT in [8] of 1.07 h. The Cmax is 0.413 µg/mL in data set [9] and 1.59 µg/mL in [12]. In addition, the concentration for half-maximal inhibition (IC50) in data set [10] is 0.55 nM. For the same compound, the AUC amounted to 2.292 µg·h/mL in data set [14] and 3.45 µg·h/mL in data set [17]. This compound also gave an AUClast in data set [15] of 1.678 µg·h/mL. In addition, the result in data set [16] and in data set [20] was inactive. In [21], the Efficacy was 92%. Further, the Emax in data set [22] was 54%.

The values are drawn from ChEMBL document CHEMBL4354825, “Design and Synthesis of Basic Selective Estrogen Receptor Degraders for Endocrine Therapy Resistant Breast Cancer” (J Med Chem, 2019).
